Experimental data: ChEMBL document CHEMBL1129609, “Synthesis and antiviral activity evaluation of some new aminoadamantane derivatives. 2” (1996)
Values after ≈ are worked out from the molar mass of the structure shown.

Key:
Format in all cases: functional
[1] = system: CCRF-CEM; assay: Antiviral activity of compound was tested against viability virus infected CEM cell lines.; settings: Homo sapiens
[2] = system: CCRF-CEM; assay: Antiviral activity of compound were tested against HIV-2 virus infected CEM cell lines.; settings: Homo sapiens
[3] = system: HEF; assay: Antiviral activity of compound was tested against HSV-2 virus infected HEF cell lines.; settings: Homo sapiens
Summary of the method: (§1)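 Human embryonic fibroblasts, from embryonic lung or embryonic skin-muscle, infected with the virus. Endpoint is the minimum inhibitory concentration that reduces virus-induced cytopathicity by 50%. Values are averages of at least two separate experiments.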

[4] = system: HEF; assay: Antiviral activity of compound was tested against TK-HSV-1 virus infected HEF cell lines.; settings: Homo sapiens; summary of the method: as §1
[5] = system: HEF; assay: Antiviral activity of compound was tested against morphology virus infected HEF cell lines.; settings: Homo sapiens
[6] = system: HEF; assay: Antiviral activity of compound was tested against vaccinia virus infected HEF cell lines.; settings: Homo sapiens; summary of the method: as §1
[7] = system: HEL; assay: Antiviral activity of compound was tested against proliferation virus infected HEL cell lines.; settings: Homo sapiens
[8] = system: HeLa; assay: Antiviral activity of compound was tested against morphology virus infected HeLa cell lines.; settings: Homo sapiens
[9] = system: HeLa; assay: Antiviral activity of compound was tested against polio-1 virus infected HeLa cell lines.; settings: Homo sapiens
Summary of the method: (§2)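 Vero (African green monkey kidney), HeLa (human epithelial) or HEL (human embryonic lung) cell monolayers infected with the virus. Readout is the minimum inhibitory concentration that reduces virus-induced cytopathicity by 50%. Values are averages of at least two separate experiments.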

[10] = system: HeLa; assay: Antiviral activity of compound was tested against stomatitis virus infected HeLa cell lines.; settings: Homo sapiens; summary of the method: as §2
[11] = system: HEL; assay: Antiviral activity of compound was tested against HCMV virus infected HEL cell lines.; settings: Homo sapiens; summary of the method: as §2
[12] = system: HEL; assay: Antiviral activity of compound was tested against TK+VZV virus infected HEL cell lines.; settings: Homo sapiens; summary of the method: as §2
[13] = system: HEL; assay: Antiviral activity of compound was tested against TK-VZV virus infected HEL cell lines.; settings: Homo sapiens; summary of the method: as §2
[14] = system: HeLa; assay: Antiviral activity of compound was tested against Coxsackie B4 virus infected HeLa cell lines.; settings: Homo sapiens; summary of the method: as §2
[15] = system: MDCK; assay: Antiviral activity tested against influenza A,H1N1 virus infected MDCK cell lines.; settings: Canis lupus familiaris
[16] = system: MDCK; assay: Antiviral activity of compound was tested against influenza A,H3N2 virus infected MDCK cell lines.; settings: Canis lupus familiaris
[17] = system: MDCK; assay: Antiviral activity of compound was tested against influenza […] virus infected MDCK cell lines; settings: Canis lupus familiaris
[18] = system: MDCK; assay: Antiviral activity of compound was tested against morphology virus infected MDCK cell lines.; settings: Canis lupus familiaris
[19] = system: Vero; assay: Antiviral activity of compound was tested against sindbis virus infected vero cell lines.; settings: Chlorocebus sabaeus; summary of the method: as §2
[20] = system: Vero; assay: Antiviral activity of compound were tested against semliki forest virus infected vero cell lines.; settings: Chlorocebus sabaeus; summary of the method: as §2
[21] = system: Vero; assay: Antiviral activity of compound was tested against Coxsackie B4 virus infected vero cell lines.; settings: Chlorocebus sabaeus; summary of the method: as §2
[22] = system: Vero; assay: Antiviral activity of compound was tested against parainfluenza 3,[…] virus infected Vero cell lines.; settings: Chlorocebus sabaeus; summary of the method: as §2
[23] = system: Vero; assay: Antiviral activity of compound was tested against reo1 virus infected vero cell lines.; settings: Chlorocebus sabaeus; summary of the method: as §2
[24] = Antiviral activity against influenza A,H2N2 virus infected MDCK cell lines.
[25] = system: Vero; assay: Antiviral activity of compound was tested against morphology virus infected Vero cell lines.; settings: Chlorocebus sabaeus
[26] = system: CCRF-CEM; assay: Antiviral activity of compound was tested against HIV-1 virus infected CEM cell lines.; settings: Homo sapiens
[27] = system: HEF; assay: Antiviral activity of compound was tested against vesicular virus infected HEF cell lines.; settings: Homo sapiens; summary of the method: as §1
[28] = system: Human alphaherpesvirus 1; assay: Antiviral activity against HSV-1 virus infected HEF cell lines.; summary of the method: as §1
[29] = system: Human alphaherpesvirus 2; assay: Antiviral activity against HSV-2 virus infected HEF cell lines.; summary of the method: as §1
[30] = system: Human alphaherpesvirus 1; assay: Antiviral activity against TK-HSV-1 virus infected HEF cell lines.; summary of the method: as §1
[31] = system: Vaccinia virus; assay: Antiviral activity against vaccinia virus infected HEF cell lines.; settings: Orthopoxvirus vaccinia; summary of the method: as §1
[32] = system: Vesicular stomatitis virus; assay: Antiviral activity against vesicular stomatitis virus infected HEF cell lines.; summary of the method: as §1

Structure (SMILES)	MIC50 [1] [µg/mL]	MIC50 [2] [µg/mL]	MIC50 [5] [µg/mL]	MIC50 [7] [µg/mL]	MIC50 [8] [µg/mL]	MIC50 [9] [µg/mL]	MIC50 [10] [µg/mL]	MIC50 [11] [µg/mL]	MIC50 [12] [µg/mL]	MIC50 [13] [µg/mL]	MIC50 [14] [µg/mL]	MIC50 [15] [µg/mL]	MIC50 [16] [µg/mL]	MIC50 [17] [µg/mL]	MIC50 [18] [µg/mL]	MIC50 [19] [µg/mL]	MIC50 [20] [µg/mL]	MIC50 [21] [µg/mL]	MIC50 [22] [µg/mL]	MIC50 [23] [µg/mL]	also measured
CN(C)CC1CCN(C23CC4CC(CC(C4)C2)C3)C1 (stereo not given)	79 (≈ 301 µM)	> 40	40 (≈ 152 µM)	> 50	400 (≈ 1520 µM)	> 200	> 200	> 20	> 20	> 50	> 200	> 36	> 100	> 100	400 (≈ 1520 µM)	> 100	> 100	> 100	> 100	> 100	MIC50 [3]: > 10 µg/mL; MIC50 [4]: > 10 µg/mL; MIC50 [6]: > 10 µg/mL; MIC50 [24]: 16.1 µg/mL (≈ 61.3 µM); MIC50 [25]: > 400 µg/mL; MIC50 [26]: > 23 µg/mL; MIC50 [27]: > 10 µg/mL
CN1CCOCC12C1CC3CC(C1)CC2C3 (stereo not given)	> 200	> 200	> 400	> 50	> 400	> 400	> 400	> 50	> 50	> 50	> 400	22 (≈ 99.4 µM)	53 (≈ 239 µM)	60 (≈ 271 µM)	> 250	> 400	> 400	> 400	> 400	> 400	MIC50 [28]: > 400 µg/mL; MIC50 [29]: > 400 µg/mL; MIC50 [30]: > 400 µg/mL; MIC50 [31]: > 400 µg/mL; MIC50 [24]: 4.3 µg/mL (≈ 19.4 µM); MIC50 [25]: > 400 µg/mL; MIC50 [26]: 158 µg/mL (≈ 714 µM); MIC50 [32]: > 400 µg/mL
